Test results reported in PubChem BioAssay AID504323 (Broad Institute, 2011).
“And” between values parts separate entries of the source, which are not always exact repeats. Equal entries are not always repeated. The source made the active and inactive calls.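 Rule for the calls: active = compounds lowering the viability signal whose fitted AC50 is no more than ten times their top tested dose; inconclusive = flat fit with a 30 to 70% drop, or poor fit; inactive = the rest.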

Columns and labels:
[1] = U2OS reporter cell viability with added zinc – zinc-supplemented medium, dry powder, cytotoxicity control for HIF pathway activator project, dose response (AID 504323); conditions: U2OS HRE-luciferase cells, viability toxicity, luminescence; at 38 µM (top of the series)
How it was run: (§1)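 Material – U2OS 3×HRE-luciferase reporter cells · Quantity – 6,000 cells/well · Medium – 50 µM zinc sulfate final · Doses – Eight-point compound series with threefold dilution steps · Timing – 24 h attachment, then 24 h compound exposure at 37 °C · Technique – CellTiter-Glo luminescence for cell viability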

[2] = tested on: U2OS HRE-luciferase cells, viability toxicity, luminescence; experiment: as above
How it was run: as §1

| Structure (SMILES) | activity change, negative = toxicity [1] | AC50 [2] |
| --- | --- | --- |
| O=C(NCCCCO)c1cc(-c2ccccc2)on1 | 6.82% (inactive) | – |
| Cn1c(-c2ccccc2)cnc1NC(=O)c1cc(-c2ccccc2)on1 | -1.6% (inactive) | – |
| Cc1ccccc1CNc1nc(-c2ccccn2)nnc1-c1ccccc1 | -8.68% (inactive) | – |
| OCC1CCN(Cc2ccc(O)c3ncccc23)CC1 | -18.1% (inactive) | – |
| Oc1ccc(CN2CCC(Cc3ccccc3)CC2)c2cccnc12 | -1.98% (inactive) | – |
| Cn1c(NC(=O)c2cc(-c3ccccc3)on2)nc2ccccc21 | 16% (inactive) | – |
| c1ccc(CCNc2nc(-c3ccccn3)nnc2-c2ccccc2)cc1 | -7.93% (inactive) | – |
| CN(C)c1nc(-c2ccccn2)nnc1-c1ccccc1 | 33.4% (inactive) | – |
| O=C(c1cc(-c2ccccc2)on1)N1CCC(N2CCOCC2)CC1 | 2.52% (inactive) | – |
| CC(C)(C)CCNc1nc(-c2ccccn2)nnc1-c1ccccc1 | -16.3% (inactive) | – |
| O=C(NC1Cc2ccccc2C1)c1cc(-c2ccccc2)on1 | -8.56% (inactive) | – |
| CN1CCN(c2nc(-c3ccccn3)nnc2-c2ccccc2)CC1 | -11.4% (inactive) | – |
| CC(C)(C)OC(=O)N1CCN(Cc2ccc(O)c3ncccc23)CC1 | 6.73% (inactive) | – |
| c1ccc(CNc2nc(-c3ccccn3)nnc2-c2ccccc2)cc1 | 11.5% (inactive) | – |
| Clc1cccc(CNc2nc(-c3ccccn3)nnc2-c2ccccc2)c1 | -1.81% (inactive) | – |
| Cn1c(-c2ccccc2)cnc1Nc1nc(-c2ccccn2)nnc1-c1ccccc1 | – | > 38 µM (inactive) |
| C[C@H](Nc1nc(-c2ccccn2)nnc1-c1ccccc1)C1CCCCC1 | -13.5% (inactive) | – |
| COc1ccc(CNc2nc(-c3ccccn3)nnc2-c2ccccc2)cc1 | 1.65% (inactive) | – |
| O=C(NCC1CCCCC1)c1cc(-c2ccccc2)on1 | -11% (inactive) | – |
| O=C(c1cc(-c2ccccc2)on1)N1CCN(c2ccncc2)CC1 | -1.95% (inactive) | – |
| O=C(NCCN1CCOCC1)c1cc(-c2ccccc2)on1 | 10.8% (inactive) | – |
| c1ccc(-c2nnc(-c3ccccn3)nc2NCCCN2CCOCC2)cc1 | 23.8% (inactive) | – |
| c1ccc(-c2nnc(-c3ccccn3)nc2N2CCC(c3ccccc3)C2)cc1 (centres undefined) | -12.2% (inactive) | – |
| c1ccc(-c2nnc(-c3ccccn3)nc2Nc2cnc3ccccc3n2)cc1 | – | 10.1 µM |
| CC(Nc1nc(-c2ccccn2)nnc1-c1ccccc1)c1ccccc1 (centres undefined) | -0.542% (inactive) | – |
| c1ccc(-c2nnc(Nc3nc(-c4ccccn4)nnc3-c3ccccc3)s2)cc1 | – | > 38 µM (inactive) |
| c1ccc(-c2nnc(-c3ccccn3)nc2NCC2CCOCC2)cc1 | 14.9% (inactive) | – |

| Structure (SMILES) | activity change, negative = toxicity [1] | AC50 [2] |
| --- | --- | --- |
| Cc1cccc(NC(=O)c2cc(-c3ccccc3)on2)n1 | 2.1% (inactive) | – |
| c1ccc(-c2nnc(-c3ccccn3)nc2NCc2cccnc2)cc1 | 30.2% (inactive) | – |
| CN(C)CCNC(=O)c1cc(-c2ccccc2)on1 | 7.75% (inactive) | – |
| O=C(NCCCn1ccnc1)c1cc(-c2ccccc2)on1 | -5.48% (inactive) | – |
| CC1CN(Cc2ccc(O)c3ncccc23)CC(C)O1 (centres undefined) | -3.44% (inactive) | – |
| O=C(Nc1nc(-c2ccccc2)cs1)c1cc(-c2ccccc2)on1 | 7.74% (inactive) | – |
| C=CCNc1nc(-c2ccccn2)nnc1-c1ccccc1 | 29% (inactive) | – |
| O=C(Nc1nc2ccccc2s1)c1cc(-c2ccccc2)on1 | 18.7% (inactive) | – |
| OCCCNc1nc(-c2ccccn2)nnc1-c1ccccc1 | 17.6% (inactive) | – |
| c1ccc(-c2nnc(-c3ccccn3)nc2NCC2CC2)cc1 | 20.9% (inactive) | – |
| COc1ccccc1N1CCN(Cc2ccc(O)c3ncccc23)CC1 | -14.5% (inactive) | – |
| O=C(Nc1ncc(-c2ccccc2)o1)c1cc(-c2ccccc2)on1 | -2.78% (inactive) | – |
| O=C(NCC1CC1)c1cc(-c2ccccc2)on1 | 22.5% (inactive) | – |
| OCC1CCN(c2nc(-c3ccccn3)nnc2-c2ccccc2)CC1 | 10.9% (inactive) | – |
| O=C(c1cc(-c2ccccc2)on1)N1CCC(CO)CC1 | 9.31% (inactive) | – |
| c1ccc(-c2nnc(-c3ccccn3)nc2N2CCC(N3CCOCC3)CC2)cc1 | 21.5% (inactive) | – |
| COc1cccc(CNc2nc(-c3ccccn3)nnc2-c2ccccc2)c1 | -8.43% (inactive) | – |
| Cc1ccc(Nc2nc(-c3ccccn3)nnc2-c2ccccc2)cn1 | 3.19% (inactive) | – |
| O=C(NCCN1CCCCC1)c1cc(-c2ccccc2)on1 | 14.1% (inactive) | – |
| c1ccc(-c2nnc(-c3ccccn3)nc2NCc2ccccn2)cc1 | -3.76% (inactive) | – |
| c1ccc(-c2nnc(-c3ccccn3)nc2NCCN2CCOCC2)cc1 | 3.62% (inactive) | – |
| Cc1ccc(CNc2nc(-c3ccccn3)nnc2-c2ccccc2)cc1 | 4.61% (inactive) | – |
| CC(C)(C)CCNC(=O)c1cc(-c2ccccc2)on1 | -8.3% (inactive) | – |
| Cc1ccc(NC(=O)c2cc(-c3ccccc3)on2)cn1 | -11.1% (inactive) | – |
| O=C(NC1CCc2ccccc2C1)c1cc(-c2ccccc2)on1 (centres undefined) | – | > 38 µM (inactive) |
| O=C(Nc1ccc2ccccc2n1)c1cc(-c2ccccc2)on1 | 16.8% (inactive) | – |
| Oc1ccc(CNC2CCc3ccccc32)c2cccnc12 (centres undefined) | -6.14% (inactive) | – |

| Structure (SMILES) | activity change, negative = toxicity [1] | AC50 [2] |
| --- | --- | --- |
| c1ccc(-c2nnc(-c3ccccn3)nc2N2CCN(c3ccncc3)CC2)cc1 | 16.2% (inactive) | – |
| O=C(Nc1cn2ccccc2n1)c1cc(-c2ccccc2)on1 | 10.3% (inactive) | – |
| c1ccc(-c2cccc(CNc3nc(-c4ccccn4)nnc3-c3ccccc3)c2)cc1 | 21.1% (inactive) | – |
| Cc1cccc(Nc2nc(-c3ccccn3)nnc2-c2ccccc2)n1 | -13.3% (inactive) | – |
| CCCCNC(=O)c1cc(-c2ccccc2)on1 | 15.6% (inactive) | – |
| Cc1ccccc1CNC(=O)c1cc(-c2ccccc2)on1 | 6.54% (inactive) | – |
| O=C(NCCCO)c1cc(-c2ccccc2)on1 | 3.54% (inactive) | – |
| c1ccc(-c2ccc(CNc3nc(-c4ccccn4)nnc3-c3ccccc3)cc2)cc1 | 7.11% (inactive) | – |
| c1ccc(-c2nnc(-c3ccccn3)nc2N2CCC(C3CCCCC3)C2)cc1 (centres undefined) | 25.2% (inactive) | – |
| Oc1ccc(CN2CCc3ccccc3C2)c2cccnc12 | -93.5% (inactive) and -0.278% (inactive) | – |
| O=C(Nc1nnc(-c2ccccc2)s1)c1cc(-c2ccccc2)on1 | 16.2% (inactive) | – |
| c1ccc(-c2csc(Nc3nc(-c4ccccn4)nnc3-c3ccccc3)n2)cc1 | -2.4% (inactive) | – |
| O=C(Nc1ncc2ccccc2n1)c1cc(-c2ccccc2)on1 | -15.3% (inactive) | – |
| Cc1cccc(CNc2nc(-c3ccccn3)nnc2-c2ccccc2)c1 | -2.48% (inactive) | – |
| CN1CCN(C(=O)c2cc(-c3ccccc3)on2)CC1 | 2.31% (inactive) | – |
| O=C(NCc1ccccc1)c1cc(-c2ccccc2)on1 | 4.7% (inactive) | – |
| c1ccc(-c2nnc(-c3ccccn3)nc2NCCc2ccccn2)cc1 | 12.3% (inactive) | – |
| O=C(c1cc(-c2ccccc2)on1)N1CCC(N2CCCC2)CC1 | 4.1% (inactive) | – |
| Cc1cccc(CNC(=O)c2cc(-c3ccccc3)on2)c1 | -2.43% (inactive) | – |
| Cc1ccc(CNC(=O)c2cc(-c3ccccc3)on2)cc1 | -12.8% (inactive) | – |
| O=C(Nc1cnc2ccccc2c1)c1cc(-c2ccccc2)on1 | 5.21% (inactive) | – |
| c1ccc(-c2nnc(-c3ccccn3)nc2Nc2nc3ccccc3s2)cc1 | – | 8.1 µM |
| O=C(c1cc(-c2ccccc2)on1)N1CCc2cccnc21 | -4.78% (inactive) | – |
| c1ccc(-c2cnc(Nc3nc(-c4ccccn4)nnc3-c3ccccc3)s2)cc1 | 10.3% (inactive) | – |
| O=C(NCCCN1CCOCC1)c1cc(-c2ccccc2)on1 | 15.2% (inactive) | – |
